XiGFP reactiv: X-chromosome reactivation activator. activation, % at 7.58 µM. XiGFP mouse fibroblasts, % GFP-positive cells imaging, 3 d; cells co-treated with 5-aza-dC sensitizer; scaled so ellipticine positive control = 100%. 360,000 compounds, 0.055% hits;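 active means mean normalized replicate activation at least 10% and every replicate at or above 10%; inconclusive means only one of the two criteria met; inactive means mean below 10% and not all replicates reach 10%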;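 further: 0% = median of on-plate neutral control wells and 100% = ellipticine 6 µM median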
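assay system = SV40-immortalized XiGFP fibroblast cells, line 68-5-11 | buffer or medium = DMEM plus 5-aza-dC sensitizer | doses = single-point pinned compound dosing | times = 3-day compound exposure, then 15 min fixation at room temperature | benchmarks = positive control ellipticine, 6 µM final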
DENV2 CPE: inhibitors of DENV2 cytopathic effect; CPE inhibition, % at 9.99 µM; 350,000 compounds, 1.7% hits; DENV2-infected cells, cytopathic effect rescue, plate reader; AID 651640; in the data active means CPE inhibition above about 20%, passing the limit was not always enough; inconclusive means no clear call, values can overlap the other calls; tested in BHK-21 cells;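 further: 0% = median of neutral control wells and 100% = median of positive control wells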
FN deposit inh: fibronectin deposition inhibition; inhibition, % at 12.6 µM; AH1F fibroblasts, Alexa488-fibronectin deposition fluorescence, overnight; 350,000 compounds, 0.086% hits; AID 743247;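 active means mean inhibition across replicates of 30% or more, regardless of how many single replicates reach that level; inconclusive means mean under 30% yet at least half of replicates reach 30%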;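 further: positive control wells lacked labelled fibronectin entirely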
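Test system: AH1F fibroblast monolayer depositing Alexa488-labelled fibronectin into matrix. Input: 10000 cells per well. Technique: fluorescence, ex 485 nm, em 525 nm. Buffer or medium: DMEM plus 2% serum, read in PBS. Timing: 1 h cell adhesion before compound, then overnight fibronectin incubation. Compound: single dose, pinned. Read-out basis: inhibition from reduced deposited-fibronectin fluorescence.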
FGF22 binding: binders of recombinant human FGF22 by thermal shift; activity (Tm shift, normalised), % at 9.99 µM; SYPRO orange fluorescence; percent of sucrose octasulfate shift, DMSO zero; 340,000 compounds, 1.5% hits; Q9HCT0;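 active means mean Tm shift, scaled 0 neutral to 100 positive control, at about 1.3% or above, every replicate too, limit read from the data; inconclusive means no clear call, values can overlap the other calls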
Target sequence (Q9HCT0 whole entry, looked up): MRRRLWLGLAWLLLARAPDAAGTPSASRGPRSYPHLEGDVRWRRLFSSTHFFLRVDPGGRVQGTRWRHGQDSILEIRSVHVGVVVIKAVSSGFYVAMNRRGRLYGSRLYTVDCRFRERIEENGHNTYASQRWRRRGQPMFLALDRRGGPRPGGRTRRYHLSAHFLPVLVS
ARNT TACC3 PPI: disruptors of human ARNT/TACC3 interaction; 390,000 compounds, 0.66% hits; AlphaScreen His-ARNT PAS-B/GST-TACC3 binding, luminescence; TACC3 fragment carries E629A point mutation; AID 623870; inhibition, % at 9.99 µM; Q9Y6A5;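 active means mean inhibition of replicates at least 50% and at least half of replicates each reaching 50%; inconclusive means half or more replicates reach 50% but mean below 50%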;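 further: 0% = complete ARNT plus TACC3 wells and 100% = ARNT alone without TACC3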
SIRT5 block: blocks human SIRT5 desuccinylation of peptide. 330,000 compounds, 1.1% hits. Purified SirT5, succinyl-peptide AMC, trypsin-coupled fluorescence. AID 652115. Q9NXA8. inhibition, % at 15 µM; in the data active means inhibition above about 15%; inconclusive means no clear call, values can overlap the other calls
Target sequence (Q9NXA8 whole entry, looked up): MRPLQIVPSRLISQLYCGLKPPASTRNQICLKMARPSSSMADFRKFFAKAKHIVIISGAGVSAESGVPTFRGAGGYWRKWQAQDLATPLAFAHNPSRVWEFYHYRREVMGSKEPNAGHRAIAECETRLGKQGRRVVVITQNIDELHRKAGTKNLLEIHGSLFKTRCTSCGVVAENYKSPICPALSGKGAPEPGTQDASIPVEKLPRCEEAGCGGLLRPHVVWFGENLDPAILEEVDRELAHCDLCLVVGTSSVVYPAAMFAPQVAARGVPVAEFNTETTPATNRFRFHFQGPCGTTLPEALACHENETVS
Active calls of the source: *; ? = inconclusive; nt = no result shown. Sampled rows, rich in hits. Any-hit rate of the full collection: about 3.8%.

SMILES	XiGFP reactiv	DENV2 CPE	FN deposit inh	FGF22 binding	ARNT TACC3 PPI	SIRT5 block
Cn1c(CNC(=O)c2ccco2)nnc1SCC(=O)Nc1c(F)cc(F)cc1Br	0	3	14	44*	3	-1
CN(C)CCN(Cc1ccco1)c1ccccn1	0	10	5	43*	-9	nt
Cc1ccc(S(=O)(=O)Nc2ccc3c(c2)C(=O)N([C@H](C)CO)C[C@H](C)[C@H](CN(C)S(=O)(=O)c2c(C)noc2C)OCCCC[C@H](C)O3)cc1	0	31*	-7	-1	5	14
Cc1cc(NC(=O)CSCC(=O)Nc2nc3ccccc3s2)no1	0	45*	-7	0	-4	-2
CC1(C)CC[C@]2(C(=O)O)CC[C@]3(C)C(=CC[C@@H]4[C@@]5(C)CC[C@H](O[C@@H]6O[C@H](C(=O)O)[C@@H](O)[C@H](O[C@@H]7OC[C@H](O)[C@H](O)[C@H]7O)[C@H]6O)C(C)(C)[C@@H]5CC[C@]43C)[C@@H]2C1	0	-2	51*	0	30	nt
Cc1ccc(S(=O)(=O)Nc2ccc3c(c2)C(=O)N([C@H](C)CO)C[C@@H](C)[C@H](CN(C)C(=O)Nc2ccc(F)cc2)OCCCC[C@H](C)O3)cc1	0	3	-5	0	-10	21*
COc1ccccc1CN1C[C@@H](C)[C@@H](OC)CN(C)C(=O)c2ccc(NC(C)=O)cc2OC[C@@H]1C	0	19	-9	0	-7	0
Cc1ccccc1C(=O)NC1CCN(CC(=O)Nc2ccc3c(c2)OCCO3)CC1	0	4	-4	43	1	-1
Cn1nc(C(=O)N2CCC(C(N)=O)CC2)c2c1-c1ccccc1SC2	0	25*	-2	0	-2	-2
CN1C(=O)c2cc(NC(=O)c3cccs3)ccc2OC[C@@H]2O[C@@H](CC(=O)NCCN3CCCCC3)CC[C@H]21	0	41*	-13	0	-7	-1
COc1ccc(-c2nc3ccccc3nc2-c2ccccc2)cc1OC	0	-6	-1	0	11	17*
CCCCOCCCNC(=O)C[C@@H]1C[C@@]2(C(=O)OC)CC(C)(C)CC=C2N(Cc2ccc3c(c2)OCO3)C1=O	0	28*	-4	0	nt	7
COCC(=O)N1C[C@H](C)[C@@H](OC)CN(C)C(=O)c2cc(NC(=O)c3cnccn3)ccc2OC[C@@H]1C	0	1	-4	0	-2	-4
CC(C)NC(=O)Nc1ccc2c(c1)CC(=O)N([C@@H](C)CO)C[C@H](C)[C@@H](CN(C)Cc1ccc(C(F)(F)F)cc1)O2	0	10	nt	0	-1	2
COc1cccc(CNC(=O)C[C@@H]2C=C[C@H](NC(=O)C3CCOCC3)[C@@H](CO)O2)c1	0	16	1	0	6	1
C[C@H](CO)N1C[C@H](C)[C@H](CN(C)S(C)(=O)=O)Oc2ccc(NS(=O)(=O)c3ccccc3)cc2CC1=O	0	19	nt	0	2	-7
Cc1ccc(C(C)(C)C)c(OCCCn2ccnc2)c1	0	11	5	0	-16	-2
Fc1ccc(-c2nc3ccc(Cl)cn3c2Cc2cccc(F)c2)cc1	0	-3	4	0	nt	19*
CC(C)CC#Cc1ccc2c(c1)O[C@@H](CN(C)S(=O)(=O)c1cccc(F)c1)[C@@H](C)CN([C@H](C)CO)S2(=O)=O	-1	-9	nt	0	1	20*
CSc1ncc(C(=O)Nc2ccc(C(C)=O)cc2)c(-c2ccccc2)n1	0	2	3	0	-3	21*
O=C(/C=C/C(=O)N1CCc2ccccc2C1)N1CCc2ccccc2C1	0	1	-2	0	nt	-3
C[C@@H]1CN([C@H](C)CO)C(=O)c2cc(C#Cc3ccccc3F)cnc2O[C@H]1CN(C)S(=O)(=O)c1ccccc1F	-1	-2	-3	0	-4	9
O=C(C[C@H]1CC[C@@H](NC(=O)c2ccc3c(c2)OCO3)[C@H](CO)O1)NCc1ccc(Oc2ccccc2)cc1	0	0	13	0	-9	1
O=C1c2ccccc2C(=O)N1Cc1ccco1	nt	nt	nt	nt	-3	nt
O=C(Nc1ccccc1C(=O)NCCCn1ccnc1)c1ccccc1	nt	-3	nt	0	1	-4
